≈ marks a conversion by molar mass, not a printed value.
What was measured:
P388 = assay: In vivo antitumor activity against mouse P388 cells at 0.125 mg/kg relative to control; format: functional
Candida albicans = assay: Antifungal activity against Candida albicans in presence of 50 ppm ergosterol; format: functional
How it was run: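 Candida albicans screened first by conventional agar disk diffusion. Samples active against C. albicans but not Escherichia coli were retested on agar-tryptic broth plates supplemented with ergosterol at 0–100 ppm. The assay picks out antifungal activity that depends on binding to membrane ergosterol.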

[1] = Inhibition of protein phosphatase 2A
L1210 = assay: Cytotoxicity against mouse L1210 cells at 0.1 ug/ml; format: functional
HCT-116 = assay: Cytotoxicity against human HCT116 cells; format: functional, cell-based
B16 = assay: Cytotoxicity against mouse B16 cells; format: functional, cell-based
KB = assay: Cytotoxicity against human KB cells; format: functional, cell-based
Leukemia cell = assay: In vivo antitumor activity against human leukemia cells xenografted in mouse at 160 ug/kg/injection relative to control; format: functional
Melanoma cell = assay: In vivo antitumor activity against human melanoma cells xenografted in mouse at 160 ug/kg//injection relative to control; format: functional

`C/C=C\[C@H](C)[C@H]1O[C@@]1(C)[C@@H](O)[C@H]1COC(=O)[C@H](O)[C@@H](OC)[C@H](C)C(=O)[C@H](C)[C@@H](O)/C(C)=C/[C@H](C)C(=O)CC[C@@H](C)C1=O` gave a T/C (P388) of 190%.

Molecule `C[C@@H]1[C@H](O)[C@@H](C)/C=C/C=C/C=C/C=C/C=C/C=C/C=C/[C@H](O[C@@H]2O[C@H](C)[C@@H](O)[C@H](N)[C@@H]2O)C[C@@H]2O[C@](O)(C[C@@H](O)C[C@@H](O)[C@H](O)CC[C@@H](O)C[C@@H](O)CC(=O)O[C@H]1C)C[C@H](O)[C@H]2C(=O)O` [AMPHOTERICIN B] has an Activity (Candida albicans) of 50%.

For `COC[C@@H]([C@H](O)[C@H](O)C(=O)NCC[C@H](C)c1nc(/C=C/C[C@@H]2O[C@]3(C[C@@H](O)[C@@H]2C)O[C@H]([C@H](C[C@H](O)[C@H](C)[C@H](O)[C@H](C)/C=C(C)/C(C)=C/C=C/C(C)=C\C#N)OC)[C@H](OP(=O)(O)O)C3(C)C)co1)N(C)C` [CALYCULIN A], the IC50 [1] was 900 pM.

With `COC[C@@H]([C@H](O)[C@H](O)C(=O)NCC[C@H](C)c1nc(/C=C/C[C@@H]2O[C@]3(C[C@@H](O)[C@@H]2C)O[C@H]([C@H](C[C@H](O)[C@H](C)[C@H](O)[C@H](C)/C=C(C)/C(C)=C/C=C/C(C)=C/C#N)OC)[C@H](OP(=O)(O)O)C3(C)C)co1)N(C)C` [CALYCULIN B] the IC50 [1] was 900 pM.

For `COC[C@@H]([C@H](O)[C@H](O)C(=O)N[C@H](C)C[C@H](C)c1nc(/C=C/C[C@@H]2O[C@]3(C[C@@H](O)[C@@H]2C)O[C@H]([C@H](C[C@H](O)[C@H](C)[C@H](O)[C@H](C)/C=C(C)/C(C)=C/C=C/C(C)=C/C#N)OC)[C@H](OP(=O)(O)O)C3(C)C)co1)N(C)C` [CALYCULIN D], the IC50 [1] was 900 pM.

`COC[C@@H]([C@H](O)[C@H](O)C(=O)NCC[C@H](C)c1nc(/C=C/C[C@@H]2O[C@]3(C[C@@H](O)[C@@H]2C)O[C@H]([C@H](C[C@H](O)[C@H](C)[C@H](O)[C@H](C)/C=C(C)/C(C)=C\C=C\C(C)=C/C#N)OC)[C@H](OP(=O)(O)O)C3(C)C)co1)N(C)C` [CALYCULIN E] gave an IC50 [1] of 900 pM.

With `COC[C@@H]([C@H](O)[C@H](O)C(=O)NCC[C@H](C)c1nc(/C=C/C[C@@H]2O[C@]3(C[C@@H](O)[C@@H]2C)O[C@H]([C@H](C[C@H](O)[C@H](C)[C@H](O)[C@H](C)/C=C(C)/C(C)=C\C=C\C(C)=C\C#N)OC)[C@H](OP(=O)(O)O)C3(C)C)co1)N(C)C` [CALYCULIN F] the IC50 [1] was 900 pM.

Molecule `COC[C@@H]([C@H](O)[C@H](O)C(=O)N[C@H](C)C[C@H](C)c1nc(/C=C/C[C@@H]2O[C@]3(C[C@@H](O)[C@@H]2C)O[C@H]([C@H](C[C@H](O)[C@H](C)[C@H](O)[C@H](C)/C=C(C)/C(C)=C\C=C\C(C)=C/C#N)OC)[C@H](OP(=O)(O)O)C3(C)C)co1)N(C)C` [CALYCULIN G] has an IC50 [1] of 900 pM.

`COC[C@@H]([C@H](O)[C@H](O)C(=O)N[C@H](C)C[C@H](C)c1nc(/C=C/C[C@@H]2O[C@]3(C[C@@H](O)[C@@H]2C)O[C@H]([C@H](C[C@H](O)[C@H](C)[C@H](O)[C@H](C)/C=C(C)/C(C)=C\C=C\C(C)=C\C#N)OC)[C@H](OP(=O)(O)O)C3(C)C)co1)N(C)C` [CALYCULIN H] showed an IC50 [1] of 900 pM.

`COC[C@@H]([C@H](O)[C@H](O)C(=O)N[C@H](C)C[C@H](C)c1nc(/C=C/C[C@@H]2O[C@]3(C[C@@H](O)[C@@H]2C)O[C@H]([C@H](C[C@H](O)[C@H](C)[C@H](O)[C@H](C)/C=C(C)/C(C)=C/C=C/C(C)=C\C#N)OC)[C@H](OP(=O)(O)O)C3(C)C)co1)N(C)C` [CALYCULIN] showed an IC50 [1] of 900 pM.

With `CC[C@H]1CCCC[C@@]2(C[C@@H]3CC[C@@H]4[C@H](C(=O)OCCCCCCCCCCCCCCCC(=O)N(CCCN)C[C@@H](O)CCN)[C@]5(CCC[C@@H](C)O5)N=C(N2)N34)O1` [CRAMBESCIDIN 800] the Activity (L1210) was 98%.

`CC[C@H]1CCCC[C@@]2(C[C@@H]3CC[C@]4(O)[C@H](C(=O)OCCCCCCCCCCCCCCCC(=O)N(CCCN)C[C@@H](O)CCN)[C@]5(CCC[C@@H](C)O5)N=C(N2)N34)O1` [CRAMBESCIDIN 816] gave an Activity (L1210) of 98%.

With `CC[C@@H]1CCCC[C@]2(C[C@H]3CCC4(O)C(C(=O)OCCCCCCCCCCCCCCCCC(=O)N(CCCN)CC(O)CCN)[C@@]5(CCC[C@H](C)O5)N=C(N2)N34)O1` (stereo partly drawn) [CRAMBESCIDIN 830] the Activity (L1210) was 98%.

Molecule `CC[C@@H]1CCCC[C@]2(C[C@H]3CCC4(O)C(C(=O)OCCCCCCCCCCCCCCCCCC(=O)N(CCCN)CC(O)CCN)[C@@]5(CCC[C@H](C)O5)N=C(N2)N34)O1` (stereo partly drawn) [CRAMBESCIDIN 844] has an Activity (L1210) of 98%.

For `[H][C@]12Nc3c4cccc3[C@]13C1=C(N=C(O1)[C@H](C(C)C)NC(=O)[C@@H](NC(=O)[C@@H](O)C(C)C)Cc1ccc(c3c1)O2)c1nc(Cl)c(o1)-c1c(Cl)[nH]c2cccc-4c12` [DIAZONAMIDE A], the IC50 (HCT-116) was under 0.015 µg/mL and the IC50 (B16) was under 0.015 µg/mL.

For `CO/N=C/CCCCCCC[C@@H](C)CCCCCCCCCCc1cccnc1` [IKIMINE A], the IC50 (KB) was 5 µg/mL (≈ 12.4 µM).

`CO[C@H]1C[C@H](CC[C@H](C)[C@H](O)[C@H](C)[C@H]2OC(=O)/C=C/C(C)=C/C[C@H](O)C[C@@H]3CCC[C@H](C[C@H](OC)[C@@H](C)[C@@H](O)C[C@@H](O)[C@H](C)[C@H](O)[C@@H](C)[C@H]([C@@H](C)CC[C@H]4C[C@H](OC)C[C@H](C)O4)OC(=O)/C=C/C(C)=C/C[C@H](O)C[C@@H]4C=CC[C@H](C[C@H](OC)[C@@H](C)[C@@H](O)C[C@@H](O)[C@@H]2C)O4)O3)O[C@@H](C)C1` [ISOSWINHOLIDE A] gave an IC50 (KB) of 1.1 µg/mL (≈ 0.79 µM).

In the case of `CC[C@H](C)[C@H]1NC(=O)[C@@H](NC(=O)[C@@H](CC(C)C)N(C)C(=O)[C@@H]2CCCN2C(=O)C(C)=O)[C@@H](C)OC(=O)[C@H](Cc2ccc(OC)cc2)N(C)C(=O)[C@@H]2CCCN2C(=O)[C@H](CC(C)C)NC(=O)[C@@H](C)C(=O)[C@H](C(C)C)OC(=O)C[C@@H]1O` [PLITIDEPSIN], the T/C (Leukemia cell) is reported as 210% and the T/C (Melanoma cell) is reported as 218%.

`CO[C@@H]1C[C@@H](O)C[C@@H](O)[C@H](C)[C@@H]([C@@H](C)[C@@H](O)[C@@H](C)CC[C@H]2C[C@H](OC)C[C@H](C)O2)OC(=O)/C=C/C(C)=C/C[C@H](O)C[C@@H]2C=CC[C@H](C[C@H](OC)[C@@H](C)[C@@H](O)C[C@@H](O)[C@H](C)[C@@H]([C@@H](C)[C@@H](O)[C@@H](C)CC[C@H]3C[C@H](OC)C[C@H](C)O3)OC(=O)/C=C/C(C)=C/C[C@H](O)C[C@@H]3CCC[C@H](C1)O3)O2` [SWINHOLIDE B] gave an IC50 (KB) of 0.04 µg/mL (≈ 0.029 µM).

`CO[C@H]1C[C@H](CC[C@H](C)[C@H](O)[C@H](C)[C@H]2OC(=O)/C=C/C(C)=C/C[C@H](O)C[C@@H]3C=CC[C@@H](C[C@H](OC)[C@@H](C)[C@@H](O)C[C@@H](O)[C@H](C)[C@@H]([C@@H](C)[C@@H](O)[C@@H](C)CC[C@H]4C[C@H](OC)C[C@H](C)O4)OC(=O)/C=C/C(C)=C/C[C@H](O)C[C@@H]4C=CC[C@@H](C[C@H](OC)[C@@H](C)[C@@H](O)C[C@@H](O)[C@@H]2C)O4)O3)O[C@@H](C)C1` [Swinholide A] gave an IC50 (KB) of 0.04 µg/mL (≈ 0.0288 µM).

For `CO[C@H]1C[C@H](CC[C@H](C)[C@H](O)[C@H](C)[C@H]2OC(=O)/C=C/C(C)=C/C[C@H](O)C[C@@H]3CCC[C@H](C[C@H](OC)[C@@H](C)[C@@H](O)C[C@@H](O)[C@H](C)[C@@H]([C@@H](C)[C@@H](O)[C@@H](C)CC[C@H]4C[C@H](O)C[C@H](C)O4)OC(=O)/C=C/C(C)=C/C[C@H](O)C[C@@H]4C=CC[C@H](C[C@H](OC)[C@@H](C)[C@@H](O)C[C@@H](O)[C@@H]2C)O4)O3)O[C@@H](C)C1` [swiholide C], the IC50 (KB) was 0.04 µg/mL (≈ 0.029 µM).

Source: ChEMBL document CHEMBL1150195, “The 1990 United States-Japan seminar on bioorganic marine chemistry, meeting report” (J Nat Prod, 1991)
